pKi: −log10 of the molar value.
Legend:
[1] = biological target: Sodium-dependent serotonin transporter (Rattus norvegicus) (UniProt P31652); assay: Specific binding in rat hypothalamus at 30 min postinjection in vivo; assay type: functional, organism-based; details: tested as the 18F-labelled form
Method in brief: (§1)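 Male Sprague-Dawley rats, n=3 per time point, received about 20 µCi of F-18 radioligand in saline iv by tail vein and were killed at 10–120 min. %ID/g was measured with decay and tail-residual correction. Hypothalamic specific binding = (%ID/g hypothalamus − %ID/g cerebellum)/%ID/g cerebellum; mean ± SD.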

[2] = biological target: Sodium-dependent serotonin transporter (Rattus norvegicus) (UniProt P31652); assay: Specific binding of [18F]AFA in rat frontal cortex after citalopram treatment; n=3; assay type: functional, tissue-based; details: tested as the 18F-labelled form
Method in brief: (§2)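 Rats, three per group, were pretreated iv with blocker at 2 mg/kg in saline, or with saline as control, 10–15 min before tail-vein F-18 radioligand (about 20 µCi). Killed at 60 min and regional %ID/g determined. Specific binding = (region activity − cerebellum activity)/cerebellum activity; mean ± SD.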

[3] = biological target: Sodium-dependent serotonin transporter (Rattus norvegicus) (UniProt P31652); assay: Specific binding of [18F]AFA in rat thalamus after citalopram treatment; n=3; assay type: functional, tissue-based; details: tested as the 18F-labelled form; method in brief: as §2
[4] = biological target: Sodium-dependent serotonin transporter (Homo sapiens, UniProt P31645); assay: In vitro displacement of [3H]paroxetine from human serotonin transporter expressed in HEK293 cells; assay type: cell-based
Sequence of Sodium-dependent serotonin transporter (P31645 whole entry): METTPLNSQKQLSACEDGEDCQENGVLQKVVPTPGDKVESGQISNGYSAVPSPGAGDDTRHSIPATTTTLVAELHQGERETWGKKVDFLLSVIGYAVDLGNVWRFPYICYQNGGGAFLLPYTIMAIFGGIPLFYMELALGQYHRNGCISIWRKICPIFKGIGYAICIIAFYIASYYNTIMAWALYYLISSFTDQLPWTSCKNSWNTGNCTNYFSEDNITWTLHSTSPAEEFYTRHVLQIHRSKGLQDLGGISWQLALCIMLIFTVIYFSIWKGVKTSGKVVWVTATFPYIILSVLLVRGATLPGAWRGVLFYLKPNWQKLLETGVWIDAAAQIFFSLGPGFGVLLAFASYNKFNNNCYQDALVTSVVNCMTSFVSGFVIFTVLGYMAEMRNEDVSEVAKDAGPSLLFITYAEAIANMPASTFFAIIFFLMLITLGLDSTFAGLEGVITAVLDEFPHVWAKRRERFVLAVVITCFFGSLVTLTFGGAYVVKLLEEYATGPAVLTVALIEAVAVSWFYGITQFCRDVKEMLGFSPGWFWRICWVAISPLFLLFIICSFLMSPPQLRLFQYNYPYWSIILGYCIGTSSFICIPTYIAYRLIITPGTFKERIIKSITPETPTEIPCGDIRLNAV

Rattus norvegicus [5] = organism: Rattus norvegicus; assay: Regional uptake of [18F]AFA in frontal cortex of rat pretreated with compound 7d; n=3; assay type: functional, organism-based; details: tested as the 18F-labelled form
[6] = biological target: Sodium-dependent serotonin transporter (Rattus norvegicus) (UniProt P31652); assay: Specific binding of [18F]-AFA in rat striatum after citalopram treatment; n=3; assay type: functional, tissue-based; details: tested as the 18F-labelled form; method in brief: as §2
[7] = biological target: Sodium-dependent serotonin transporter (Rattus norvegicus) (UniProt P31652); assay: Specific binding of [18F]AFA in rat frontal cortex after GBR-12935 treatment; n=3; assay type: functional, tissue-based; details: tested as the 18F-labelled form; method in brief: as §2
Rattus norvegicus [8] = organism: Rattus norvegicus; assay: Regional uptake of [18F]AFA in hippocampus of rat pretreated with compound citalopram; n=3; assay type: functional, organism-based; details: tested as the 18F-labelled form
Method in brief: (§3)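 Male Sprague-Dawley rats, three per group, received blocker (2 mg/kg iv in saline) or saline only (controls) 10–15 min before about 20 µCi of tail-vein F-18 radioligand. Killed 60 min after tracer. Blood and brain regions weighed and gamma-counted. %ID/g was decay- and tail-corrected; mean ± SD.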

Rattus norvegicus [9] = organism: Rattus norvegicus; assay: Regional uptake of [18F]AFA in thalamus of rat pretreated with compound citalopram; n=3; assay type: functional, organism-based; details: tested as the 18F-labelled form; method in brief: as §3
[10] = biological target: Sodium-dependent serotonin transporter (Rattus norvegicus) (UniProt P31652); assay: Specific binding in rat hypothalamus at 60 min postinjection in vivo; assay type: functional, organism-based; details: tested as the 18F-labelled form; method in brief: as §1
[11] = biological target: Sodium-dependent serotonin transporter (Rattus norvegicus) (UniProt P31652); assay: Specific binding of [18F]AFA in rat striatum after GBR-12935 treatment; n=3; assay type: functional, tissue-based; details: tested as the 18F-labelled form; method in brief: as §2
[12] = biological target: Sodium-dependent serotonin transporter (Rattus norvegicus) (UniProt P31652); assay: Specific binding in rat hypothalamus at 10 min postinjection in vivo; assay type: functional, organism-based; details: tested as the 18F-labelled form; method in brief: as §1
[13] = biological target: Sodium-dependent serotonin transporter (Rattus norvegicus) (UniProt P31652); assay: Specific binding of [18F]AFA in rat hypothalamus after citalopram treatment; n=3; assay type: functional, tissue-based; details: tested as the 18F-labelled form; method in brief: as §2
Rattus norvegicus [14] = organism: Rattus norvegicus; assay: Regional uptake of [18F]-AFA in blood of rat pretreated with compound citalopram; n=3; assay type: functional, organism-based; details: tested as the 18F-labelled form; method in brief: as §3
Rattus norvegicus [15] = organism: Rattus norvegicus; assay: Regional uptake of [18F]AFA in striatum of rat pretreated with compound 7d; n=3; assay type: functional, organism-based; details: tested as the 18F-labelled form
Rattus norvegicus [16] = organism: Rattus norvegicus; assay: Regional uptake of [18F]AFA in cerebellum of rat pretreated with compound 7d; n=3; assay type: functional, organism-based; details: tested as the 18F-labelled form
[17] = biological target: Sodium-dependent serotonin transporter (Rattus norvegicus) (UniProt P31652); assay: Specific binding of [18F]AFA in rat hippocampus after GBR-12935 treatment; n=3; assay type: functional, tissue-based; details: tested as the 18F-labelled form; method in brief: as §2
Rattus norvegicus [18] = organism: Rattus norvegicus; assay: Regional uptake of [18F]AFA in cerebellum of rat pretreated with compound nisoxetine; n=3; assay type: functional, organism-based; details: tested as the 18F-labelled form; method in brief: as §3
Rattus norvegicus [19] = organism: Rattus norvegicus; assay: Regional uptake of [18F]AFA in striatum of rat pretreated with compound citalopram; n=3; assay type: functional, organism-based; details: tested as the 18F-labelled form; method in brief: as §3
[20] = biological target: Sodium-dependent serotonin transporter (Rattus norvegicus) (UniProt P31652); assay: Specific binding of [18F]AFA in rat hippocampus after nisoxetine treatment; n=3; assay type: functional, tissue-based; details: tested as the 18F-labelled form; method in brief: as §2
[21] = biological target: Sodium-dependent serotonin transporter (Rattus norvegicus) (UniProt P31652); assay: Specific binding in rat hypothalamus at 120 min postinjection in vivo; assay type: functional, organism-based; details: tested as the 18F-labelled form; method in brief: as §1
Rattus norvegicus [22] = organism: Rattus norvegicus; assay: Regional uptake of [18F]AFA in hippocampus of rat pretreated with compound nisoxetine; n=3; assay type: functional, organism-based; details: tested as the 18F-labelled form; method in brief: as §3
[23] = biological target: Sodium-dependent serotonin transporter (Rattus norvegicus) (UniProt P31652); assay: Specific binding in rat hypothalamus at 90 min postinjection in vivo; assay type: functional, organism-based; details: tested as the 18F-labelled form; method in brief: as §1
Rattus norvegicus [24] = organism: Rattus norvegicus; assay: Regional uptake of [18F]AFA in blood of rat pretreated with compound 7d; n=3; assay type: functional, organism-based; details: tested as the 18F-labelled form
Rattus norvegicus [25] = organism: Rattus norvegicus; assay: Regional uptake of [18F]AFA in frontal cortex of rat pretreated with compound citalopram; n=3; assay type: functional, organism-based; details: tested as the 18F-labelled form; method in brief: as §3

Sequence of Sodium-dependent serotonin transporter (Rattus norvegicus) (P31652 whole entry): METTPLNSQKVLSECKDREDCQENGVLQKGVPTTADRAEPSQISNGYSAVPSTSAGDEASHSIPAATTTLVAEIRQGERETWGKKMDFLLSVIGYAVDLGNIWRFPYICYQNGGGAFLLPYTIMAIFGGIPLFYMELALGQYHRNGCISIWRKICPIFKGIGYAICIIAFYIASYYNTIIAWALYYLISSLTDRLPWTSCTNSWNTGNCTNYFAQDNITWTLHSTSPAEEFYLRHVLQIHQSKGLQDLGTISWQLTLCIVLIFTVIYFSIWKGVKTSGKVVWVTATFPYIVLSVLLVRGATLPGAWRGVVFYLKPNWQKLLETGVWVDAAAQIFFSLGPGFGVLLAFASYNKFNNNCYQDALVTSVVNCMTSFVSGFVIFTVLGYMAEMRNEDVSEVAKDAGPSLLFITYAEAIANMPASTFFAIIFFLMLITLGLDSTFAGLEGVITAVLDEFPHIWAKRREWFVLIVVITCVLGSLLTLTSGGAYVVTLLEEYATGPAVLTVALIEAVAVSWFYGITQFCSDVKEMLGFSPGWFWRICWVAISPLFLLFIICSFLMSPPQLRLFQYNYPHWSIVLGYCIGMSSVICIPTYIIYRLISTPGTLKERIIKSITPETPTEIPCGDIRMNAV

Specific binding [1]: 2.27 %ID/g
Specific binding [2]: 0.36 %ID/g
Specific binding [3]: 1.05 %ID/g
pKi [4]: 8.98
Specific binding [6]: 0.52 %ID/g
Specific binding [7]: 3.83 %ID/g
Specific binding [10]: 4.56 %ID/g
Specific binding [11]: 4.37 %ID/g
Specific binding [12]: 0.98 %ID/g
Specific binding [13]: 1.37 %ID/g
Specific binding [17]: 3.51 %ID/g
Specific binding [20]: 2.72 %ID/g
Specific binding (dimensionless ratio) [21]: 8.37
Specific binding (dimensionless ratio) [23]: 5.81
SMILES: CN(C)Cc1ccccc1Sc1ccc(CF)cc1N
Uptake (Rattus norvegicus [5]): 0.12 %ID/g
Uptake (Rattus norvegicus [8]): 0.13 %ID/g
Uptake (Rattus norvegicus [9]): 0.16 %ID/g
Uptake (Rattus norvegicus [14]): 0.12 %ID/g
Uptake (Rattus norvegicus [15]): 0.14 %ID/g
Uptake (Rattus norvegicus [16]): 0.09 %ID/g
Uptake (Rattus norvegicus [18]): 0.13 %ID/g
Uptake (Rattus norvegicus [19]): 0.12 %ID/g
Uptake (Rattus norvegicus [22]): 0.47 %ID/g
Uptake (Rattus norvegicus [24]): 0.11 %ID/g
Uptake (Rattus norvegicus [25]): 0.11 %ID/g

Reference: ChEMBL document CHEMBL1145212, “Fluorinated diaryl sulfides as serotonin transporter ligands: synthesis, structure-activity relationship study, and in vivo evaluation of fluorine-18-labeled compounds as PET imaging agents” (J Med Chem, 2005)
